Results collected from several papers.
Protocols differ between the studies behind these lines. ≈ marks a conversion by molar mass, not a printed value.

SMILES	tested on	assay	system	setting	measurement	value
Nc1nn2c(-c3ccc(Cl)cc3Cl)cc(-c3ccc(OCc4ccccc4)cc3)nc2c1N=Nc1ccc(F)cc1	Saccharomyces cerevisiae	microbial killing, broth dilution	ATCC9763		MFC	62.5 µg/mL (≈ 107 µM)
Fc1ccc(C=NNC(=S)Nc2cccnc2)cc1	Leishmania tropica	parasite growth, MTT		72 h, promastigote	IC50	314 µM
Cc1cccc(N=C2C(=O)Nc3ccccc32)c1	L02	cell growth or viability, MTT		48 h	IC50	> 100 µM
C[C@H]1CNCCN1c1nccc(-c2onc3c2CCC[C@@]32CCCc3sc(N)c(C#N)c32)n1	BaF3	cell growth or viability		72 h	EC50	0.374 µM
O=C1C(=Nc2ccccc2I)c2ccccc2N1Cc1ccc([N+](=O)[O-])cc1	L02	cell growth or viability, MTT		48 h	IC50	56.3 µM
C[C@H](Oc1nccc(-c2noc([C@@]3(C)CCCc4sc(N)c(C#N)c43)n2)n1)[C@@H]1CCCN1C	BaF3	cell growth or viability		72 h	EC50	0.317 µM
CNC(=S)NN=Cc1ccc(O)c(OC)c1	Leishmania tropica	parasite growth, MTT		72 h, promastigote	IC50	200 µM
CCOC(=O)C1=C(CN2CCC[C@@H]2C(=O)Nc2ccc(B(O)O)cc2)NC(c2nccs2)=N[C@H]1c1ccc(F)cc1Br	Hepatitis B virus	viral replication, inhibitor, qPCR	HepDES19	72 h	EC50	0.07 µM
Cc1ccc(CN2C(=O)C(=Nc3cccc(Cl)c3)c3ccccc32)cc1	L02	cell growth or viability, MTT		48 h	IC50	4.76 µM
CCOC(=O)C1=C(CN2CCC(C(=O)Nc3ccc(B4OC(C)(C)C(C)(C)O4)cc3)C2)NC(c2nccs2)=NC1c1ccc(F)cc1Br (stereo not shown)	Hepatitis B virus	viral replication, inhibitor, qPCR	HepDES19	72 h	EC50	0.77 µM
O=C1C(=Nc2cccc(Cl)c2)c2ccccc2N1Cc1ccc([N+](=O)[O-])cc1	L02	cell growth or viability, MTT		48 h	IC50	22.7 µM
CNC(=S)NN=Cc1ccc(F)cc1	Leishmania tropica	parasite growth, MTT		72 h, promastigote	IC50	441 µM
Cc1nc(NC(=O)N2CCC[C@H]2C(N)=O)sc1-c1ccnc(C(C)(C)C(F)(F)F)c1	MFM-223	cell growth or viability, ATP luminescence		5 days	EC50	8.5 µM
O=C1C(=Nc2ccccc2I)c2ccccc2N1Cc1ccc(Br)cc1	L02	cell growth or viability, MTT		48 h	IC50	35.2 µM
CCOC(=O)C1=C(CN2CCC[C@H]2C(=O)Nc2cccc(B(O)O)c2)NC(c2nccs2)=N[C@H]1c1ccc(F)cc1Br	Hepatitis B virus	viral replication, inhibitor, qPCR	HepDES19	72 h	EC50	1.9 µM
C[C@H]1CNCCCN1c1nccc(-c2noc3c2CCC[C@@]32CCCc3sc(N)c(C#N)c32)n1	BaF3	cell growth or viability		72 h	EC50	0.188 µM
